The values that follow come from ChEMBL document CHEMBL3992497, “Synthesis, structure-activity relationships and biological evaluation of 7-phenyl-pyrroloquinolinone 3-amide derivatives as potent antimitotic agents” (Eur J Med Chem, 2017).

Activity calls are given as the source filed them. No cut-off for these calls is given here.

In data set [1] the test system is Liver. Nature of the data set: Drug level in human liver microsomes treated with 3-Benzoyl-7-phenyl-6H-pyrrolo[3,2-f]quinolin-9-one at 10 uM after 60 mins by fluorescence based HPLC analysis. In kind it is ADME, microsome. The following applies: 1 h. Summed up:
(§1)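 Compound at 10 μM final in 0.1 M KH2PO4 pH 7.4 with 1.0 mg/mL pooled mixed-gender human liver microsomes, without or with 1 mM NADPH; buffer-only controls. Started with microsomes after 3-min equilibration and run at 37 °C for 0–60 min. Stopped with ice-cold acetonitrile, centrifuged, supernatant run on C18 HPLC with fluorescence detection (ex 344/em 493 nm). % remaining from peak area versus 0 min. Mean ± SD, n = 3–4.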
On the technique in general: Liver microsomes are vesicles of endoplasmic reticulum, rich in cytochrome P450 enzymes.

Data set [2] concerns PBL. Nature of the data set: Antiproliferative activity against human PBL after 72 hrs by MTT assay. The format is cell-based. Summed up:
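PBL from healthy donors separated on a Lymphoprep gradient, washed, and held overnight at 1.0 × 10^6 cells/mL in RPMI-1640 with 10% FBS. Non-adherent resting cells resuspended at 5 × 10^5 cells/mL without PHA. Graded compound concentrations for 72 h, then MTT. Mean ± SEM of three separate experiments.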

For data set [3], the system named is HeLa. Description: Antiproliferative activity against human HeLa cells after 72 hrs by MTT assay. The format is functional. The method in brief:
(§2)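 Compounds from 10 mM DMSO stocks. Cells seeded at 8 × 10^3 per well and held 18 h at 37 °C in humidified 5% CO2. Medium was then replaced with fresh medium holding graded compound concentrations, in triplicate, for 72 h at 37 °C. Viability was read by MTT. GI50 is the concentration giving 50% inhibition of proliferation. Mean ± SE of ≥3 independent dose-response experiments.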
(Tetrazolium dyes change colour on reduction, which living cells bring about.)

The subject of data set [4] is Liver. Nature of the data set: Metabolic stability in human liver microsomes at 10 uM after 60 mins in presence of NADPH by fluorescence based HPLC analysis. The following applies: 1 h. The format is ADME, microsome. The method in brief:
as §1

The test system of data set [5] is Jurkat. Nature of the data set: Antiproliferative activity against human Jurkat cells after 72 hrs by MTT assay. In kind it is functional. The method in brief: as §2
Another data set relates to SEM cells. Nature of the data set: Antiproliferative activity against human SEM cells after 72 hrs by MTT assay. In kind it is functional. The method in brief: as §2
The subject of data set [6] is HeLa. Description: Cell cycle arrest in human HeLa cells assessed as accumulation at G2/M phase after 24 hrs by propidium iodide staining based flow cytometry. In kind it is functional. Summed up: (§3)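 5 × 10^5 cells exposed to varying compound concentrations for 24 h. Cells collected, fixed in ice-cold 70% ethanol, and lysed in buffer with RNase A and 0.1% Triton X-100. PI-stained, then analysed by flow cytometry for phase distribution from DNA histograms. Mean of two independent experiments.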
(Flow cytometry measures light scatter and fluorescence of single cells or particles in a stream.)

A further data set concerns MCF7. Description: Antiproliferative activity against human MCF7 cells after 72 hrs by MTT assay. The format is functional. The following applies: MCF7, 72 h. The method in brief: as §2
The test system of a further data set is A549. Description: Antiproliferative activity against human A549 cells after 72 hrs by MTT assay. In kind it is functional. The following applies: A549, 72 h. Summed up: as §2
In another data set the test system is HL-60. Nature of the data set: Antiproliferative activity against human HL60 cells after 72 hrs by MTT assay. The format is functional. The following applies: HL-60, 72 h. The method in brief:
as §2

Data set [7] has as its system HeLa. Description: Cell cycle arrest in human HeLa cells assessed as accumulation at G2/M phase at 100 nM after 24 hrs by propidium iodide staining based flow cytometry relative to control. In kind it is functional. The method in brief: as §3
Data set [8] has as its system Jurkat. Nature of the data set: Cell cycle arrest in human Jurkat cells assessed as accumulation at G2/M phase after 24 hrs by propidium iodide staining based flow cytometry. In kind it is functional. The method in brief:
as §3

The nature of data set [9]: Inhibition of bovine brain tubulin assembly preincubated for 20 mins followed by GTP addition by turbidometric method. The arrangement: species or system Bos taurus. Summed up:
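Varying compound concentrations pre-incubated with 10 μM bovine brain tubulin in glutamate buffer at 30 °C, then chilled to 0 °C. GTP added to 0.4 mM final, mixture warmed to 30 °C, turbidity followed at 350 nm.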

A further data set has as its system THP-1. Nature of the data set: Antiproliferative activity against human THP1 cells after 72 hrs by MTT assay. In kind it is functional. The following applies: THP-1, 72 h. The method in brief: as §2
Another data set concerns CCRF-CEM. Nature of the data set: Antiproliferative activity against human CCRF-CEM cells after 72 hrs by MTT assay. In kind it is functional. The method in brief:
as §2

Data set [10] is described as follows: Selectivity index, ratio of IC50 for phytohematoaglutinin-stimulated human PBL to GI50 for human Jurkat cells. Summed up: (§4)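 Ratio of two 72 h MTT viability values. Healthy-donor PBL were isolated on a density gradient, rested overnight, then seeded as non-adherent cells at 5 × 10^5 cells/mL with 2.5 μg/mL PHA and exposed to graded compound concentrations. Leukemia cells were grown in RPMI-1640 with 10% FBS, seeded at 8 × 10^3 cells/well, pre-incubated 18 h at 37 °C, and dosed in triplicate.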

Another data set concerns MV4-11. Description: Antiproliferative activity against human MV4-11 cells after 72 hrs by MTT assay. In kind it is functional. The following applies: MV4-11, 72 h. The method in brief: as §2
Data set [11] has as its system HeLa. Description: Cell cycle arrest in human HeLa cells assessed as reduction in S phase at 50 to 100 nM after 24 hrs by propidium iodide staining based flow cytometry relative to control. The format is functional. The method in brief: as §3
The subject of data set [12] is HeLa. Description: Cell cycle arrest in human HeLa cells assessed as reduction in G1 phase at 50 to 100 nM after 24 hrs by propidium iodide staining based flow cytometry relative to control. The format is functional. Summed up: as §3
The subject of data set [13] is Jurkat. Description: Cell cycle arrest in human Jurkat cells assessed as accumulation at G2/M phase at 100 nM after 24 hrs by propidium iodide staining based flow cytometry relative to control. The format is functional. The method in brief:
as §3

The subject of a further data set is HT-29. Description: Antiproliferative activity against human HT-29 cells after 72 hrs by MTT assay. The following applies: HT-29, 72 h. The format is functional. The method in brief: as §2
For data set [14], the system named is Liver. Nature of the data set: Drug metabolism in human liver microsomes assessed as 7-phenyl-3H-pyrrolo[3,2-f]quinolin-9(6H)-one formation at 10 uM after 60 mins by fluorescence based HPLC analysis. In kind it is ADME, microsome. The following applies: 1 h. Summed up: as §1
Data set [15] deals with PBL. Description: Antiproliferative activity against phytohematoaglutinin-stimulated human PBL after 72 hrs by MTT assay. In kind it is cell-based. The method in brief:
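Donor PBL isolated on a Lymphoprep gradient and rested overnight in RPMI-1640 with 10% FBS. Non-adherent cells resuspended at 5 × 10^5 cells/mL in growth medium with 2.5 μg/mL PHA. Graded compound concentrations added; viability by MTT at 72 h. Mean ± SEM of three separate experiments.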

Data set [16] has as its system HeLa. Nature of the data set: Induction of ROS generation in human HeLa cells at 10 to 100 nM after 24 to 48 hrs by H2-DCFDA staining based flow cytometry. The format is functional, cell-based. The method in brief:
(§5)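 Cells exposed for 24 or 48 h at the indicated concentrations, then loaded with H2-DCFDA. ROS read as oxidised DCF fluorescence by flow cytometry. Mean ± SEM of three independent experiments.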

For data set [17], the system named is Jurkat. Description: Induction of ROS generation in human Jurkat cells at 10 to 100 nM after 24 to 48 hrs by H2-DCFDA staining based flow cytometry. In kind it is functional, cell-based. Summed up:
as §5

The nature of data set [18]: Selectivity index, ratio of IC50 for phytohematoaglutinin-stimulated human PBL to GI50 for human CCRF-CEM cells. Summed up: as §4
Data set [19] is described as follows: Metabolic stability in human liver microsomes assessed as parent compound remaining at 10 uM after 60 mins by fluorescence based HPLC analysis. In kind it is ADME, microsome. The following applies: read-out: Stability. Summed up:
as §1

The species named for the next data set is Bos taurus. Description: Inhibition of [3H]colchicine binding to bovine brain tubulin at 5 uM relative to control. The method in brief: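 Reaction mixtures held 1 μM tubulin, 5 μM [3H]colchicine and 5 μM test compound. Inhibition of bound radiolabel measured relative to control.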
A further data set concerns RS4-11. Nature of the data set: Antiproliferative activity against human RS4:11 cells after 72 hrs by MTT assay. The following applies: RS4-11, 72 h. The format is functional. The method in brief: as §2

Turning to `O=c1cc(-c2ccccc2)[nH]c2ccc3[nH]ccc3c12`, in the data set with Liver [1], the Drug metabolism entry was “Metabolite_Detected”.

On to `O=C(c1ccccc1)n1ccc2c3c(=O)cc(-c4ccccc4)[nH]c3ccc21`, for which the IC50 (usually the concentration that gives 50% inhibition) turned out to be 28 µM in the data set with PBL [2], 890 nM in data set [9] and 15.2 µM in the data set on PBL [15]. The GI50 (in general, the concentration that inhibits growth by half) was determined as 0.2 nM with HeLa [3]; 16 nM in the data set on Jurkat [5]; 0.9 nM in the data set on SEM cells; 0.2 nM in the data set on MCF7; 10 nM in the data set on A549; 2 nM in the data set with HL-60. Moreover, the GI50 in the data set with THP-1 is 5 nM; with CCRF-CEM it was 12 nM; in the data set with MV4-11, 2 nM; with HT-29 it was 0.1 nM; with RS4-11, 0.3 nM. In the data set with Liver [4], the Stability entry was “Stable”. For the same compound, the Activity result is “Dose-dependent effect” in the data set with HeLa [6], over 50% in the data set with HeLa [7], “Dose-dependent effect” in the data set on Jurkat [8] and over 50% in the data set with Jurkat [13]. Besides, the “Selectivity Index” value in data set [10] and in [18] was 1000 - 2000 each time. Moreover, the outcome with HeLa [11], in the data set with HeLa [12], with HeLa [16] and in the data set with Jurkat [17] was Active. For the same compound, in the data set on Liver [14], the Drug metabolism entry was “Metabolite_Detected”. The remaining at 1 h, 10 µM in data set [19] was over 60%. Moreover, in the data set filed under Bos taurus, the inhibition (commonly the relative decrease from the control value, in per cent) was 70%.
